Laboratory results taken from ChEMBL document CHEMBL4477210, “Gramine Derivatives Targeting Ca(2+) Channels and Ser/Thr Phosphatases: A New Dual Strategy for the Treatment of Neurodegenerative Diseases” (J Med Chem, 2016).
Active and inactive are the calls of the source. The calls are words filed in the database; no cut-off is given here.

Experiments:
SH-SY5Y [1] = test: Cytotoxicity against human SH-SY5Y cells assessed as reduction of cell viability at <10 uM incubated for 48 hrs by MTT assay; format: cell-based
Outline: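 SH-SY5Y cells exposed to compounds for 48 h; viability read by MTT reduction (final 0.3 mg/mL, 2 h at 37 °C in the dark), formazan dissolved in DMSO, absorbance at 540 nm, expressed as % of untreated cells.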

[2] = system: Voltage-gated calcium channel; test: Inhibition of VGCC in human SHSY-5Y cells assessed as reduction of K+-evoked cytosolic ca2+ at 1 uM incubated for 10 mins prior to KCl addition by Fluo-4-AM probe-based fluorescence analysis; format: cell-based
Outline: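 SH-SY5Y cells at confluence (48 h after seeding) loaded with 10 μM Fluo-4/AM plus 0.2% pluronic in Krebs–HEPES (pH 7.4) for 45 min at 37 °C, then washed. Compound at 1 μM for 10 min, then KCl 70 mM. Ex 485/em 520 nm; signal normalized to Fmax (Triton X-100) minus Fmin (MnCl2). At least six experiments versus K+ response without compound.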

Homo sapiens [3] = species on record: Homo sapiens; test: Suppression of okadaic acid-induced inhibition of PP1/PP2A in human SHSY-5Y cells at 0.1 uM using pNPP as substrate assessed as remaining total phosphatase activity incubated for 30 mins by colorimetric assay (reference value: 68 +/- 2%); format: cell-based
Outline: (§1)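 SH-SY5Y cells treated with compound at 0.1 μM plus okadaic acid 15 nM (24 h preincubation, then coincubation). Medium removed; assay buffer with pNPP (10 mM) added, 30 min at 37 °C in the dark, absorbance at 405 nm. For Ser/Thr activity, 1 mM orthovanadate added to the buffer. Expressed as % of untreated cells; at least four experiments.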

Homo sapiens [4] = species on record: Homo sapiens; test: Suppression of okadaic acid-induced inhibition of PP1/PP2A in human SHSY-5Y cells at 0.1 uM using pNPP as substrate assessed as remaining Ser/Thr phosphatase activity incubated for 30 mins in presence of tyrosine phosphatase inhibitor sodium orthovanadate by colorimetric assay (reference value: 61 +/- 3%); format: cell-based; outline: as §1
SH-SY5Y [5] = test: Neuroprotective activity in human SH-SY5Y cells assessed as reversal of okadaic acid-induced cytotoxicity at 0.1 uM preincubated for 24 hrs followed by […] by MTT assay; format: functional
Hippocampal neurone = test: (§2) Neuroprotective activity in Sprague-Dawley rat hippocampal cells assessed as reversal of glutamate-induced cytotoxicity at 10 uM incubated for 4 hrs by MTT assay; format: functional
Outline: (§3)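 Hippocampal slices from 2-month-old Sprague–Dawley rats stabilized 45 min at 34 °C, then coincubated 4 h with compound and glutamate 1 mM. Viability by MTT (0.3 mg/mL, 30 min), absorbance at 540 nm. Reported as % protection relative to glutamate-only slices; at least four tissue batches in quadruplicate.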

Cortical neurone = test: Cytotoxicity against rat cortical motor neurons assessed as reduction of cell viability at 1 uM incubated for 48 hrs by MTT assay; format: cell-based
Outline: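 Rat cortical motor neurons in neurobasal medium with 2% B-27 on poly-D-lysine, grown 8−10 days to a dense network, then exposed to compound for 48 h. Viability read by MTT (0.3 mg/mL final, 30 min, 37 °C, dark), formazan dissolved in DMSO, absorbance 540 nm, expressed as % of untreated cells.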

Bos taurus [6] = species on record: Bos taurus; test: Inhibition of VGCC in bovine chromaffin cells assessed as reduction in depolarization-evoked Ca2+ current at 1 uM at -80 mV holding potential using 50 millisec depolarization pulses every 20 secs by patch clamp method; format: cell-based
Bos taurus [7] = species on record: Bos taurus; test: Inhibition of VGCC in bovine chromaffin cells assessed as potentiation of compound-induced of reduction in depolarization-evoked Ca2+ current at 1 uM at -80 mV holding potential using 50 millisec depolarization pulses every 20 secs in presence of L-type VGCC blocker nifedipine by patch clamp method; format: cell-based
Bos taurus [8] = species on record: Bos taurus; test: Inhibition of VGCC in bovine chromaffin cells assessed as reduction in depolarization-evoked Ca2+ current at 1 uM at -80 mV holding potential using 50 millisec depolarization pulses every 20 secs in presence of […] N and P/Q type VGCC blocker omega-conotoxin MV2C by patch clamp method; format: cell-based
[9] = as §2; format: functional, Hippocampal neurone; outline: as §3
[10] = system: Voltage-gated calcium channel; test: Inhibition of VGCC in human SHSY-5Y cells assessed as reduction of K+-evoked cytosolic ca2+ at 3 uM incubated for 10 mins prior to KCl addition by Fluo-4-AM probe-based fluorescence analysis; format: cell-based
Outline: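 SH-SY5Y cells grown to confluence over 48 h, then loaded with 10 μM Fluo-4/AM and 0.2% pluronic acid in Krebs–HEPES (pH 7.4) for 45 min at 37 °C and washed. Compound added 10 min before depolarisation with KCl 70 mM. Fluorescence read at ex 485/em 520 nm and normalised to Fmax (Triton X-100) and Fmin (MnCl2). Inhibition taken against the K+ response without compound; ≥6 experiments.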

| Compound | Activity (SH-SY5Y [1]) | inhibition (INH) [2] [%] | Activity (Homo sapiens [3]) [%] | Activity (Homo sapiens [4]) [%] | Activity (SH-SY5Y [5]) [%] | Activity (Hippocampal neurone) | Activity (Cortical neurone) | inhibition (Bos taurus [6]) | inhibition (Bos taurus [7]) | inhibition (Bos taurus [8]) | Activity [9] [%] | inhibition (INH) [10] [%] |
| --- | --- | --- | --- | --- | --- | --- | --- | --- | --- | --- | --- | --- |
| C#CCn1cc(CN(C)C)c2cc(C)ccc21 | Non-Toxic | 14 | 80 | 74 | 12 | – | – | – | – | – | – | – |
| C#CCn1cc(CN(C)C)c2cc(Br)ccc21 | Non-Toxic | 10 | 70 | 64 | 12 | – | – | – | – | – | – | – |
| CC12CC3CC(C)(C1)CC(N)(C3)C2 | – | – | 77 | 78 | – | – | – | – | – | – | – | – |
| CN(C)Cc1cn(Cc2ccccc2)c2ccc(Br)cc12 | Non-Toxic | 38 | 81 | 78 | 56 | – | – | – | – | – | – | – |
| C#CCn1cc(CN2CCCCC2)c2cc(C)ccc21 | Non-Toxic | 25 | 71 | 66 | 42 | – | – | – | – | – | – | – |
| CCOC(=O)CCCn1cc(CN(C)C)c2cc(Br)ccc21 | Non-Toxic | 13 | 76 | 66 | 58 | Active | – | – | – | – | – | – |
| CCOC(=O)CCCn1cc(CN2CCCCC2)c2cc(Br)ccc21 | Non-Toxic | 16 | 73 | 71 | 43 | – | – | – | – | – | – | – |
| c1ccc2c(CN3CCCCC3)c[nH]c2c1 | Non-Toxic | 30 | 76 | 79 | 47 | – | Toxic | – | – | – | – | – |
| CCCCn1cc(CN2CCCCC2)c2cc(C)ccc21 | Non-Toxic | 21 | 69 | 66 | 46 | – | – | Active | – | – | – | – |
| CCCCn1cc(CN2CCCCC2)c2cc(Br)ccc21 | Non-Toxic | 63 | 78 | 79 | 71 | – | – | Active | – | – | – | – |
| Cc1ccc2c(c1)c(CN1CCCCC1)cn2Cc1ccccc1 | Non-Toxic | 22 | 77 | 78 | 56 | – | – | 40% | Active | Active | – | – |
| Cc1ccc2c(c1)c(CN(C)C)cn2CCCCN1CCCCC1 | Non-Toxic | 16 | 74 | 68 | 37 | – | – | – | – | – | – | – |
| CN(C)Cc1c[nH]c2ccc(Br)cc12 [BROMOGRAMINE] | Non-Toxic | 3 | 80 | 76 | 47 | – | – | – | – | – | 40 | – |
| CN(C)Cc1cn(CCCCN2CCCCC2)c2ccc(Br)cc12 | Non-Toxic | 14 | 73 | 68 | 31 | – | – | – | – | – | – | – |
| Cc1ccc2[nH]cc(CN(C)C)c2c1 | Non-Toxic | 10 | 79 | 77 | 59 | – | – | – | – | – | – | – |
| CN(C)Cc1c[nH]c2ccccc12 [GRAMINE] | – | 25 | 80 | 76 | 45 | – | – | Active | – | – | – | – |
| Cc1ccc2c(c1)c(CN1CCCCC1)cn2CCCCCl | Non-Toxic | 35 | 71 | 62 | 56 | Active | – | – | – | – | – | – |
| COC(=O)C1=C(C)NC(C)=C(C(=O)OC)C1c1ccccc1[N+](=O)[O-] [NIFEDIPINE] | – | – | – | – | – | – | – | – | – | – | – | 73 |
| Brc1ccc2c(c1)c(CN1CCCCC1)cn2Cc1ccccc1 | Non-Toxic | 45 | 79 | 70 | 54 | – | – | Active | – | – | – | – |
| Cc1ccc2[nH]cc(CN3CCCCC3)c2c1 | Non-Toxic | 16 | 71 | 69 | 38 | – | – | – | – | – | – | – |
| C#CCn1cc(CN2CCCCC2)c2cc(Br)ccc21 | Non-Toxic | 42 | 77 | 72 | 47 | – | – | – | – | – | – | – |
| Brc1ccc2[nH]cc(CN3CCCCC3)c2c1 | Non-Toxic | 7 | 74 | 67 | 60 | – | – | – | – | – | – | – |
| Cc1ccc2c(c1)c(CN(C)C)cn2Cc1ccccc1 | Non-Toxic | 18 | 73 | 66 | 44 | – | – | – | – | – | – | – |
| CCCCn1cc(CN(C)C)c2cc(Br)ccc21 | Non-Toxic | 14 | 81 | 76 | 66 | – | – | – | – | – | 40 | – |
| COc1ccc2[nH]cc(CCNC(C)=O)c2c1 [MELATONIN] | – | – | – | – | 43 | – | – | – | – | – | – | – |
| Cc1ccc2c(c1)c(CN1CCCCC1)cn2CCCCN1CCCCC1 | Non-Toxic | 4 | 72 | 70 | 26 | – | – | – | – | – | – | – |
| ClCCCCn1cc(CN2CCCCC2)c2cc(Br)ccc21 | Non-Toxic | 57 | 68 | 62 | 48 | – | – | – | – | – | – | – |
